Test results as given in ChEMBL document CHEMBL3751842, “Novel triazolothiadiazines act as potent anticancer agents in liver cancer cells through Akt and ASK-1 proteins” (Bioorg Med Chem, 2016).
Activity calls are given as the source filed them. The rule behind the calls is not given here.

Key:
[1] = Cytotoxicity against human Hep3B cells assessed as growth inhibition after 72 hrs by sulforhodamine B assay; type: functional, cell-based, Hep 3B2; conditions: Homo sapiens, Hep3B, 72 h; read-out: IC50
Summary of the method: (§1)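 Cells were grown at 37°C, 5% CO2 in DMEM with 10% FBS. They were seeded at 1000–3000 cells/well, grown 24 h, then exposed to compound at 2.5–40 µM for 72 h. Cells were fixed in 10% TCA for 1 h at 4°C, stained with 0.4% SRB in 1% acetic acid for 10 min, and the dye solubilized in 10 mM Tris. Absorbance was read at 515 nm; runs were in triplicate; IC50 was calculated, with fits of R2 0.8–1 accepted.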

MCF7 = experiment: Cytotoxicity against human MCF7 cells assessed as growth inhibition after 72 hrs by sulforhodamine B assay; type: functional, cell-based; conditions: Homo sapiens, MCF7, 72 h; read-out: IC50; summary of the method: as §1
[2] = Cytotoxicity against human FOCUS cells assessed as growth inhibition after 72 hrs by sulforhodamine B assay; type: functional, cell-based; conditions: Homo sapiens, FOCUS, 72 h; read-out: IC50; summary of the method: as §1
Huh-7 [3] = experiment: Induction of apoptosis in human HuH7 cells assessed as nuclear condensation at 10 uM after 48 hrs by Hoechst 33258 staining-based immunofluorescence microscopy; type: functional, cell-based
Summary of the method: (§2)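 Cells on coverslips were incubated overnight, then treated with 10 µM compound or DMSO for 48 h. They were washed in ice-cold PBS, fixed in cold methanol for 10 min, and stained with 1 µg/mL Hoechst 33258 for 5 min in the dark. Nuclei were examined by fluorescence microscopy with a 40x objective.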

Huh-7 [4] = experiment: Cytotoxicity against human HuH7 cells assessed as cell impedance at IC25 to IC100 measured every 30 mins for 72 hrs by RT-CES assay; type: functional, cell-based; conditions: TDE = time-dependent effect
Summary of the method: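 Huh7 cells were seeded at 1000–5000 cells/well on electrode plates. […] Impedance was read as cell index every 10 min for the first 24 h, then every 30 min, over 72 h. Data were normalized to DMSO; inhibition (%) = [1 − (CI treated/CI DMSO)] × 100. Each experiment was run at least three times.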

[5] = Cytotoxicity against human HuH7 cells assessed as growth inhibition after 72 hrs by sulforhodamine B assay; type: functional, cell-based, Huh-7; conditions: Homo sapiens, Huh-7, 72 h; read-out: IC50; summary of the method: as §1
Huh-7 [6] = experiment: Induction of apoptosis in human HuH7 cells assessed as horseshoe nuclear structure at 10 uM after 48 hrs by Hoechst 33258 staining-based immunofluorescence microscopy; type: functional, cell-based; summary of the method: as §2
[7] = Cytotoxicity against human HCT116 cells assessed as growth inhibition after 72 hrs by sulforhodamine B assay; type: functional, cell-based, HCT-116; conditions: Homo sapiens, HCT-116, 72 h; read-out: IC50; summary of the method: as §1
[8] = Cytotoxicity against human SNU475 cells assessed as growth inhibition after 72 hrs by sulforhodamine B assay; type: functional, cell-based, SNU-475; conditions: Homo sapiens, SNU-475, 72 h; read-out: IC50; summary of the method: as §1
[9] = Cytotoxicity against human Mahlavu cells assessed as growth inhibition after 72 hrs by sulforhodamine B assay; type: functional, cell-based; conditions: Homo sapiens, Mahlavu, 72 h; read-out: IC50; summary of the method: as §1
Huh-7 [10] = experiment: Induction of cell cycle arrest in human HuH7 cells assessed as accumulation at subG1 phase at 10 uM after 24 to 48 hrs by propidium iodide staining based FACS analysis; type: functional
Summary of the method: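 Huh7 cells were seeded at 300,000 per 100-mm dish. After 24 h they were treated with 10 µM compound or DMSO for 24 h and 48 h. Cells were trypsinized, fixed in ice-cold 70% ethanol and stored at −20 °C. They were then stained with propidium iodide and cell-cycle distribution, including SubG1, was read by flow cytometry.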

HepG2 = experiment: Cytotoxicity against human HepG2 cells assessed as growth inhibition after 72 hrs by sulforhodamine B assay; type: functional, cell-based; conditions: Homo sapiens, HepG2, 72 h; read-out: IC50; summary of the method: as §1

SMILES: CC(c1ccc(-c2ccccc2)c(F)c1)c1nnc2n1N=C(c1ccc(Cl)cc1)CS2 (configuration not stated)
- IC50 [1]: 3.8 µM
- IC50 (MCF7): 8.7 µM
- IC50 [2]: 5 µM
- Activity (Huh-7 [3]): Active
- Activity (Huh-7 [4]): tde
- IC50 [5]: 3.9 µM
- Activity (Huh-7 [6]): Active
- IC50 [7]: 7.8 µM
- IC50 [8]: 3.8 µM
- IC50 [9]: 6.1 µM
- Activity (Huh-7 [10]): Active
- IC50 (HepG2): 6.7 µM
